Source: ChEMBL document CHEMBL3244142, “Antifungal properties of 2-bromo-3-fluorosuccinic acid esters and related compounds” (1977)
In brackets after ≈: the same amount, converted by molar mass. Activity calls are given as the source filed them. The calls are words filed in the database; no cut-off is given here.

Assays:
[1] = system: Trichophyton mentagrophytes; assay: Antifungal activity against Trichophyton mentagrophytes ATCC 9129 at <100 ug/ml at pH 5.6 after 5 days in presence of 10% beef serum; type: functional, organism-based
Method in brief: (§1)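 Agar-dilution MIC in Sabouraud dextrose agar at pH 5.6 or 7.0, with or without 10% beef serum. Plates were incubated at 28 °C for 5 days. MIC is the lowest concentration (µg/mL) giving 100% inhibition. Steps were 1 µg/mL up to 10, 2 µg/mL from 10–20, and 10 µg/mL from 20–100; 100 µg/mL was the top level, and no inhibition there is scored as >100.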

[2] = system: Mucor mucedo; assay: Antifungal activity against Mucor mucedo ATCC 7941 at <100 ug/ml at pH 5.6 after 20 h in presence of 10% beef serum
[3] = system: Mucor mucedo; assay: Antifungal activity against Mucor mucedo ATCC 7941 at <100 ug/ml at pH 7 after 20 h in absence of 10% beef serum
[4] = system: Aspergillus niger; assay: Antifungal activity against Aspergillus niger ATCC 1004 at <100 ug/ml at pH 7 after 5 days in absence of 10% beef serum; type: functional, organism-based; method in brief: as §1
[5] = system: Aspergillus niger; assay: Antifungal activity against Aspergillus niger ATCC 1004 at <100 ug/ml at pH 7 after 5 days in presence of 10% beef serum; type: functional, organism-based; method in brief: as §1
[6] = system: Aspergillus niger; assay: Antifungal activity against Aspergillus niger ATCC 1004 at <100 ug/ml at pH 5.6 after 5 days in absence of 10% beef serum; type: functional, organism-based; method in brief: as §1
[7] = system: Trichophyton mentagrophytes; assay: Antifungal activity against Trichophyton mentagrophytes ATCC 9129 at <100 ug/ml at pH 7 after 5 days in presence of 10% beef serum; type: functional, organism-based; method in brief: as §1
[8] = system: Aspergillus niger; assay: Antifungal activity against Aspergillus niger ATCC 1004 at <100 ug/ml at pH 5.6 after 5 days in presence of 10% beef serum; type: functional, organism-based; method in brief: as §1
[9] = system: Mucor mucedo; assay: Antifungal activity against Mucor mucedo ATCC 7941 at <100 ug/ml at pH 5.6 after 20 h in absence of 10% beef serum
[10] = system: Candida albicans; assay: Antifungal activity against Candida albicans ATCC 10231 at <100 ug/ml at pH 7 after 20 h in absence of 10% beef serum
[11] = system: Candida albicans; assay: Antifungal activity against Candida albicans ATCC 10231 at <100 ug/ml at pH 5.6 after 20 h in presence of 10% beef serum
[12] = system: Candida albicans; assay: Antifungal activity against Candida albicans ATCC 10231 at <100 ug/ml at pH 7 after 20 h in presence of 10% beef serum
[13] = system: Mucor mucedo; assay: Antifungal activity against Mucor mucedo ATCC 7941 at <100 ug/ml at pH 7 after 20 h in presence of 10% beef serum
[14] = system: Candida albicans; assay: Antifungal activity against Candida albicans ATCC 10231 at <100 ug/ml at pH 5.6 after 20 h in absence of 10% beef serum
[15] = system: Trichophyton mentagrophytes; assay: Antifungal activity against Trichophyton mentagrophytes ATCC 9129 at <100 ug/ml at pH 5.6 after 5 days in absence of 10% beef serum; type: functional, organism-based; method in brief: as §1
[16] = system: Trichophyton mentagrophytes; assay: Antifungal activity against Trichophyton mentagrophytes ATCC 9129 at <100 ug/ml at pH 7 after 5 days in absence of 10% beef serum; type: functional, organism-based; method in brief: as §1
[17] = system: Candida albicans; assay: Antifungal activity against Candida albicans ATCC 10231 at pH 5.6 after 20 h in presence of 10% beef serum; settings: ATCC 10231, 20 h
[18] = system: Aspergillus niger; assay: Antifungal activity against Aspergillus niger ATCC 1004 at pH 5.6 after 5 days in absence of 10% beef serum; type: functional; settings: Aspergillus niger, ATCC 1004, 120 h; read-out: MIC; method in brief: as §1
[19] = system: Candida albicans; assay: Antifungal activity against Candida albicans ATCC 10231 at pH 7 after 20 h in presence of 10% beef serum; settings: ATCC 10231, 20 h
[20] = system: Candida albicans; assay: Antifungal activity against Candida albicans ATCC 10231 at pH 5.6 after 20 h in absence of 10% beef serum; settings: ATCC 10231, 20 h
[21] = system: Aspergillus niger; assay: Antifungal activity against Aspergillus niger ATCC 1004 at pH 7 after 5 days in absence of 10% beef serum; type: functional; settings: Aspergillus niger, ATCC 1004, 120 h; read-out: MIC; method in brief: as §1
[22] = system: Aspergillus niger; assay: Antifungal activity against Aspergillus niger ATCC 1004 at pH 5.6 after 5 days in presence of 10% beef serum; type: functional; settings: Aspergillus niger, ATCC 1004, 120 h; read-out: MIC; method in brief: as §1
[23] = system: Aspergillus niger; assay: Antifungal activity against Aspergillus niger ATCC 1004 at pH 7 after 5 days in presence of 10% beef serum; type: functional; settings: Aspergillus niger, ATCC 1004, 120 h; read-out: MIC; method in brief: as §1
[24] = system: Candida albicans; assay: Antifungal activity against Candida albicans ATCC 10231 at pH 7 after 20 h in absence of 10% beef serum; settings: ATCC 10231, 20 h

SMILES | inhibition [1] | inhibition [2] | inhibition [3] | inhibition [4] | inhibition [5] | inhibition [6] | inhibition [7] | inhibition [8] | inhibition [9] | inhibition [10] | inhibition [11] | inhibition [12] | inhibition [13] | inhibition [14] | inhibition [15] | inhibition [16] | other results
CCCCCCOC(=O)[C@H](F)[C@@H](Br)C(=O)OCCCCCC (relative stereo) | inactive | inactive | inactive | inactive | inactive | inactive | inactive | inactive | inactive | inactive | inactive | inactive | inactive | inactive | inactive | inactive | –
COC(=O)C(Br)C(C)F (stereo not given) | inactive | inactive | inactive | inactive | inactive | inactive | inactive | inactive | inactive | inactive | inactive | inactive | inactive | inactive | inactive | inactive | –
O=c1[nH]cc(F)c(=O)[nH]1 | inactive | inactive | inactive | inactive | inactive | inactive | inactive | inactive | inactive | inactive | inactive | inactive | inactive | inactive | inactive | inactive | –
CCCCCCOC(=O)/C=C/C(=O)OCCCCCC | inactive | inactive | inactive | inactive | inactive | inactive | inactive | inactive | inactive | inactive | inactive | inactive | inactive | inactive | inactive | inactive | –
Nc1nc(=O)[nH]cc1F [FLUCYTOSINE] | inactive | inactive | inactive | – | – | – | inactive | – | inactive | – | – | – | inactive | – | inactive | inactive | MIC [17]: 14 µg/mL; MIC [18]: 9 µg/mL (≈ 69.7 µM); MIC [19]: 14 µg/mL; MIC [20]: 9 µg/mL (≈ 69.7 µM); MIC [21]: 7 µg/mL (≈ 54.2 µM); MIC [22]: 8 µg/mL; MIC [23]: 10 µg/mL; MIC [24]: 9 µg/mL (≈ 69.7 µM)
